Assay results as given in ChEMBL document CHEMBL3397026, “Synthesis and structure-activity relationships of novel phenoxyacetamide inhibitors of the Pseudomonas aeruginosa type III secretion system (T3SS)” (Bioorg Med Chem, 2015).

Tested on: CHO
Assay: Cytotoxicity against CHO cells by LDH release assay
Type: cell-based
Settings: Cricetulus griseus
How it was run: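 Assay run in parallel with the T3SS translocation assay, with CHO cells and compound but no P. aeruginosa. Cell death read as LDH release; CC50 derived.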

| SMILES | IC50 [µM] |
| --- | --- |
| CC(Oc1ccc(Cl)cc1Cl)C(=O)NCc1ccc2sccc2c1 (centres undefined) | 30 |
| CC(Oc1ccc(Cl)cc1Cl)C(=O)NCc1ccccc1 (centres undefined) | 95 |
| Cc1cccc(CNC(=O)C(C)Oc2ccc(Cl)cc2Cl)c1 (centres undefined) | 45 |
| COc1ccc(CNC(=O)C(C)Oc2ccc(Cl)cc2Cl)cc1OC (centres undefined) | 36 |
| CC(Oc1ccc(Cl)cc1Cl)C(=O)NOCc1ccc(F)cc1 (centres undefined) | 59 |
| Cc1ccc(CNC(=O)C(C)Oc2ccc(Cl)cc2Cl)cc1 (centres undefined) | 25 |
| CC(Oc1ccc(Cl)cc1Cl)C(=O)NCc1cc2ccccc2[nH]1 (centres undefined) | 12 |
| C[C@H](NC(=O)[C@@H](C)Oc1ccc(Cl)cc1Cl)c1ccc(F)cc1 | 32 |
| CCC(Oc1ccc(Cl)cc1Cl)C(=O)NCc1ccc2c(c1)OCO2 (centres undefined) | 67 |
| CC(Oc1ccc(Cl)cc1Cl)C(=O)NCc1ccc2occc2c1 (centres undefined) | 11 |
| CC(Oc1ccc(Cl)cc1Cl)C(=O)NCc1cccc(F)c1 (centres undefined) | 27 |
| CC(Oc1ccc(Cl)cc1Cl)C(=O)NC1(c2ccc(F)cc2)CC1 (centres undefined) | 28 |
| CC(Oc1ccc(Cl)cc1Cl)C(=O)NNCc1ccc(F)cc1 (centres undefined) | 31 |
| CC(Oc1ccc(Cl)cc1Cl)C(=O)NCc1cnc2[nH]ccc2c1 (centres undefined) | 21 |
| COc1ccc(CNC(=O)C(C)Oc2ccc(Cl)cc2Cl)cc1 (centres undefined) | 71 |
| CC(Oc1ccc(Cl)cc1Cl)C(=O)NCc1ccc2c(ccn2C)c1 (centres undefined) | 6.3 |
| CC(Oc1ccc(Cl)cc1)C(=O)NCc1ccc2c(c1)OCO2 (centres undefined) | 65 |
| CC(Oc1ccc(Cl)cc1Cl)C(=O)NCc1ccccc1F (centres undefined) | 47 |
| CC(Oc1ccc(Cl)cc1Cl)C(=O)NCc1ccc(F)cc1 (centres undefined) | 59 |
| C[C@@H](Oc1ccc(Cl)cc1Cl)C(=O)N[C@H](C)c1ccc(F)cc1 | 97 |
| CC[C@@H](Oc1ncc(Cl)cc1Cl)C(=O)NC(CO)c1ccc(F)cc1 (some centres undefined) | 75 |
| CC(Oc1ccc(Cl)cc1Cl)C(=O)NCc1cccc(Cl)c1 (centres undefined) | 19 |
| CC(Oc1ccc(Cl)cc1Cl)C(=O)NCc1cccc2[nH]ccc12 (centres undefined) | 24 |
| CC(Oc1ccc(Cl)cc1Cl)C(=O)NCc1ccc(Cl)cc1 (centres undefined) | 39 |
| CC(Oc1ccc(Cl)cc1Cl)C(=O)NCc1ccc2cc[nH]c2c1 (centres undefined) | 9.4 |
| CC(Oc1ccc(Cl)cc1Cl)C(=O)NCCc1ccc(F)cc1 (centres undefined) | 17 |
| CC(Oc1ccc(Cl)cc1Cl)C(=O)NNc1ccc(F)cc1 (centres undefined) | 35 |

Molecular target: not listed separately
Assay: Inhibition of T3SS-mediated secretion of an ExoS-beta-lactamase fusion protein into the culture medium in Pseudomonas aerguinosa MDM973 assessed as inhibition of nitrocefin hydrolysis by secretion assay
Set-up: species or system Pseudomonas aeruginosa
Settings: not given
How it was run: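 ExoS-βLA fusion protein secreted by strain MDM973, detected as hydrolysis of chromogenic nitrocefin by the externalized enzyme. Absorbance read at 490 nm. Percent inhibition calculated relative to drug-free (0%) and uninduced controls (no ExoS-βLA secreted; 100%).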

| SMILES | IC50 [µM] |
| --- | --- |
| CC(Oc1ccc(Cl)cc1Cl)C(=O)OCCc1ccc(F)cc1 (centres undefined) | > 100 |
| CC(Oc1ccc(Cl)cc1Cl)C(=O)NCc1ccc2sccc2c1 (centres undefined) | 6 |
| CC(Oc1ccc(Cl)cc1Cl)C(=O)Nc1ccc(F)cc1 (centres undefined) | > 100 |
| CC(C)C(Oc1ccc(Cl)cc1Cl)C(=O)NCc1ccc2c(c1)OCO2 (centres undefined) | > 100 |
| CC(Oc1ccc(Cl)cc1Cl)C(=O)NCCCc1ccc(F)cc1 (centres undefined) | > 100 |
| COc1ccc(OC(C)C(=O)NCc2ccc3c(c2)OCO3)c(Cl)c1 (centres undefined) | > 100 |
| CC(Cc1ccc(Cl)cc1Cl)C(=O)NCc1ccc2c(c1)OCO2 (centres undefined) | > 100 |
| COc1ccccc1CNC(=O)C(C)Oc1ccc(Cl)cc1Cl (centres undefined) | 28 |
| CC(C)(Oc1ccc(Cl)cc1Cl)C(=O)NCc1ccc2c(c1)OCO2 | > 100 |
| CC(Oc1ccc(Cl)cc1F)C(=O)NCc1ccc2c(c1)OCO2 (centres undefined) | > 100 |
| CC(Oc1ccc(C#N)cc1Cl)C(=O)NCc1ccc2c(c1)OCO2 (centres undefined) | > 100 |
| CC(Oc1ccc(F)cc1F)C(=O)NCc1ccc2c(c1)OCO2 (centres undefined) | > 100 |
| CC(C(=O)NCc1ccc(F)cc1)S(=O)(=O)c1ccc(Cl)cc1Cl (centres undefined) | > 100 |
| CC(Cc1ccc(Cl)cc1Cl)C(=O)NCc1ccc(F)cc1 (centres undefined) | > 100 |
| CC(Oc1ccc(Cl)cc1Cl)C(=O)CCc1ccc(F)cc1 (centres undefined) | > 100 |
| CC(Oc1ccc(Cl)cc1Cl)C(=O)NC(C(=O)O)c1ccc(F)cc1 (centres undefined) | > 100 |
| CC(C(=O)NCc1ccc2c(c1)OCO2)S(=O)(=O)c1ccc(Cl)cc1Cl (centres undefined) | > 100 |
| CCCC(Oc1ccc(Cl)cc1Cl)C(=O)NCc1ccc2c(c1)OCO2 (centres undefined) | > 100 |
| O=C(COc1ccc(Cl)cc1Cl)NCc1ccc2c(c1)OCO2 | > 100 |
| CC(Oc1ccc(Cl)cc1Cl)C(=O)N(C)Cc1ccc(F)cc1 (centres undefined) | 28.5 |
| CC(Oc1ccc(Cl)cc1Cl)C(=O)OCc1ccc(F)cc1 (centres undefined) | > 100 |

Tested on: not listed separately
Assay: Inhibition of T3SS-mediated translocation in Pseudomonas aerguinosa PA99U co-expressing PcrV and PopB/PopD assessed as inhibition of ExoU-mediated lysis of co-incubated CHO cells by LDH release assay
Type: cell-based
Settings: Pseudomonas aeruginosa
How it was run: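 CHO cells co-incubated with P. aeruginosa PA99U33 plus compound, with procedure otherwise per earlier work. ExoU-mediated CHO lysis read out as LDH release. A parallel run without bacteria gave CHO cytotoxicity (CC50).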

| SMILES | IC50 [µM] |
| --- | --- |
| CC(Oc1ccc(Cl)cc1Cl)C(=O)NCc1ccc2sccc2c1 (centres undefined) | 5.3 |
